NR2E3 ag-1 – activates human NR2E3 receptor; hit rate 0.35% among 360,000; CHO-S Gal4-NCOR/VP16-NR2E3 two-hybrid, luciferase; AID 602229; inhibition of corepressor binding, % at 3.98 µM; Q9Y5X4;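 active means inhibition above the mean of all tested compounds plus 3 SD, cut at about 70% in these data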;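 further: 0% = DMSO with NR2E3 transfected cells and 100% = cells lacking NR2E3 construct; higher means lower luciferase signal from less NR2E3 corepressor binding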
NR2E3 ag-2 – NR2E3 (human) agonism | GST-NR2E3/biotin-RetCOR TR-FRET, 1536-well | Q9Y5X4 | hit rate 0.12% among 320,000 | inhibition of corepressor binding, % at 4.78 µM;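 active means percent inhibition above the cutoff of mean plus 3 SD of all tested compounds, set per screening campaign, cut at about 20% in these data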;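 further: 0% = DMSO wells and 100% = biotin wells as full block of FRET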
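Assay system: NR2E3–RetCOR corepressor complex. Quantity: 1.35 nM GST-NR2E3. Buffer or medium: pH 7.5 Tris-based buffer. Reagent: biotinylated RetCOR corepressor at 7 nM final. Schedule: 5 h at 4 °C. Detection: TR-FRET, emission read at 617 and 671 nm. Replicates: one well per compound, singlicate testing.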
VLA-4 inh – inhibition in a human VLA-4 binding assay | VLA-4 expressing cells, ligand binding flow cytometry | inhibition, % (about 7 µM as worked out from the volumes in the protocol) | hit rate 0.2% among 330,000 | AID 2557; in the data active means inhibition above about 50%
Rev-erbA mod – Rev-erb alpha (human) modulation; P20393; Rev-erbα–FITC-DNA binding, fluorescence polarization, 90 min; activity, % at 10 µM; hit rate 0.79% among 370,000; AID 1259318;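 active means activity above about 14%, limit read from the data; passing the limit was not always enough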;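 further: 0% = DMSO wells with 35 nM protein and 100% = DMSO wells with 750 nM protein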
Target sequence (P20393 whole entry, looked up): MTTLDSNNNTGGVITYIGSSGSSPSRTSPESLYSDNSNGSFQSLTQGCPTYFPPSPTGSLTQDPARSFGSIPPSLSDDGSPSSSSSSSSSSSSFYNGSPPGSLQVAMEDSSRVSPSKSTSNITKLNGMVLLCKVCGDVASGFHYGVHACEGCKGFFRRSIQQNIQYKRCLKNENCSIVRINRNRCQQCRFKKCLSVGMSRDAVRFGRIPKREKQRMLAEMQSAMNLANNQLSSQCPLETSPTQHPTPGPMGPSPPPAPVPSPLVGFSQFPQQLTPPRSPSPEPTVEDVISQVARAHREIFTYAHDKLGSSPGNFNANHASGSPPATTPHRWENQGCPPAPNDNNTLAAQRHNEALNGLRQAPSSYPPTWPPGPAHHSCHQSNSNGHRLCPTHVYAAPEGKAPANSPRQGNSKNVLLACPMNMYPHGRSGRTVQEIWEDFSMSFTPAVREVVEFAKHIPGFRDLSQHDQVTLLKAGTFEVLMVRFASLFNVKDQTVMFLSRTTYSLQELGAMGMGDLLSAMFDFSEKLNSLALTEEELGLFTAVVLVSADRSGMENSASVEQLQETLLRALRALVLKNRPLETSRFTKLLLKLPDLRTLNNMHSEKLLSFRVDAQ
PG9 Ab binder – binds the HIV-1 gp120 antibody PG9 | AID 624416 | hit rate 0.43% among 360,000 | inhibition, % at 6.7 µM | TR-FRET gp120-PG9 antibody binding; in the data active means inhibition above about 8.5%
VLA-4 allo CP – human VLA-4 allosteric modulation in cherry picked compounds; shares compounds with VLA-4 inh; U937 cells, HUTS-21 LIBS mAb binding, flow cytometry; LDV ligand present at threefold Kd; inhibition, % at 6.7 µM; hit rate 2% among 1,300; in the data active means inhibition above about 40%;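 further: 0% = ligand without compound and 100% = no ligand background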
Starred values were filed as active, the others as inactive; . = no result shown. Rows were chosen to be rich in hits. Some 1.6% of all compounds tested hit in one or more screens of this group.

SMILES | NR2E3 ag-1 | NR2E3 ag-2 | VLA-4 inh | Rev-erbA mod | PG9 Ab binder | VLA-4 allo CP
CC1(C)[C@H]2CC[C@]1(C)C(=O)C2 | . | . | . | -1 | . | .
COCCNC(=O)c1ccc(S(=O)(=O)N2CCCc3ccccc32)cc1 | 1 | 3 | -10 | 0 | 0 | 6
c1ccc(C(Cc2nc(-c3cccnc3)no2)c2ccccc2)cc1 | 12 | 6 | 92* | 3 | 0 | -4
C=CCN1C(=O)[C@@H](CC(=O)NCc2cccc(C(F)(F)F)c2)[C@]2(C(=O)OC)CCCCC=C12 | . | . | . | 1 | . | .
c1ccc(-c2ncnc3cc4n(c23)CCC4)cc1 | -10 | -2 | 61* | 12 | 1 | -1
COC(=O)c1sc2nc(C)cc(C)c2c1N | -47 | 0 | 5 | 11 | 2 | .
COc1ccnc(CS(=O)c2nc3cc(C(O)(F)F)ccc3[nH]2)c1OC (centres undefined) | -17 | 0 | -1 | -4 | -1 | .
N#Cc1cccc(NS(=O)(=O)c2ccccc2Cl)c1 | 12 | 2 | 16 | -6 | -1 | 3
CCN(C[C@H]1N[C@@](Cc2ccccc2)(C(=O)OC)[C@H]2C(=O)N(C)C(=O)[C@@H]12)C(=O)c1ccc(C)cc1 | -21 | . | 51* | -1 | 0 | 2
COC(=O)CSc1nc2ccc(C)cc2cc1C#N | -123 | -3 | 1 | 0 | -1 | .
COC(=O)C1=C(C)N(Cc2ccc(F)cc2)C(=S)NC1c1ccc(Cl)cc1 (centres undefined) | . | . | . | 3 | -3 | .
CCCc1nc2sc3c(=O)[nH]cnc3c2c2c1CCCC2 | . | -2 | -4 | 19 | 2 | .
COc1ccc(-c2cc3c(=O)n(CC(=O)NCc4cccnc4)ncn3n2)cc1 | -62 | 1 | 0 | -4 | 0 | .
O=C(Oc1ccc(-c2nccc(-c3ccccn3)n2)cc1)c1cccc(C(F)(F)F)c1 | -13 | 3 | 16 | 11 | 0 | .
Cc1ccc(C(=O)N(Cc2ccco2)c2c(N)n(Cc3ccccc3)c(=O)[nH]c2=O)cc1 | 7 | . | . | 1 | 0 | .
CCC(COC(=O)Nc1cccc(C)c1)NC(=O)OCC(C)C (centres undefined) | -24 | 1 | 94* | -2 | 0 | -4
CCOC(=O)N1CCN(C(=O)C[C@H]2C[C@@]3(C(=O)OC)C(=C[C@H](C4CCCC4)O[C@@H]3C)N(Cc3ccc(Cl)cc3Cl)C2=O)CC1 | . | . | . | 7 | . | .
CN1/C(=C\C=N\O)C(C)(C)c2ccccc21 | 12 | 1 | -12 | 0 | -2 | .
CCOc1ccc(C(=O)NCCC2=CCCCC2)cc1OCC | 11 | 2 | 52* | -1 | 0 | -1
CCOC(=O)N1CCN(Cc2nc3cc(NC(=O)CC(C)C)ccc3n2CC)CC1 | -15 | 2 | 51* | 7 | 1 | -1
COc1ccc(C(=O)N(CCc2ccccc2)Cc2ccccc2)c(OC)n1 | -5 | 1 | 42 | -1 | 1 | 3
Cc1c(NC(=O)c2cc(C(C)C)on2)c(=O)n(-c2ccccc2)n1C | -28 | -1 | . | 4 | . | 12
Cn1c(-c2ccc(C(C)(C)C)cc2)n[nH]c1=S | -38 | -1 | 21 | -2 | 1 | .
Cc1c(NC(=O)c2cc3ccccc3c(=O)s2)c(=O)n(-c2ccccc2)n1C | -35 | 2 | 53* | -1 | 2 | 6
COc1cc(C)nc(NS(=O)(=O)c2ccccc2Cl)n1 | -13 | 0 | 5 | 1 | -1 | -1
SMILES | NR2E3 ag-1 | NR2E3 ag-2 | VLA-4 inh | Rev-erbA mod | PG9 Ab binder | VLA-4 allo CP
COc1cccc(Cn2cc(COC(=O)NCCc3c[nH]c4ccccc34)nn2)c1 | . | . | . | -5 | . | .
COC(=O)C1CN(Cc2cn(Cc3ccc(OC)cc3)nn2)CCS(=O)(=O)N1Cc1ccc(F)cc1 (centres undefined) | . | . | . | -7 | . | .
COc1ccc2c(c1)N(C)/C(=C1/SC(=NCc3ccccc3)N(c3ccccc3)C1=O)S2 | -8 | 5 | 90* | 0 | 0 | 5
CCS(=O)(=O)c1ccc(N)cc1 | -1 | -1 | 58* | . | 1 | 7
COc1ccc(C(=O)NC(C)c2nnc(SCC(=O)Nc3nc(C)cs3)n2C)cc1 (centres undefined) | -18 | 4 | 2 | 1 | 0 | 0
Cc1ccc(C)c(N2CCN(C(=O)Cc3ccc(NC4=NC5CS(=O)(=O)CC5S4)cc3)CC2)c1 (centres undefined) | -4 | 4 | 56* | 3 | -1 | -2
CCn1c(/C=N/Nc2ccc(C(=O)O)cc2)nc2ccccc21 | 3 | 0 | 47 | 0 | -1 | 12
O=C1CC(c2ccc3c(c2)OCO3)N=C2N(Cc3ccc4c(c3)OCO4)C/C(=C/c3ccccc3)N12 (centres undefined) | . | . | . | -3 | . | .
CCCNC(=O)CN(C1CCCCC1)S(C)(=O)=O | -5 | 2 | 91* | 3 | -1 | 9
C#CCOCCOCCOCCNc1nc(N2CCN(C(=O)C([C@@H](C)CC)n3cc(C(N)CO)nn3)CC2)nc(N2CCN(C(=O)C([C@@H](C)CC)n3cc(C(N)COC(=O)C(F)(F)F)nn3)CC2)n1 (some centres undefined) | . | 4 | -6 | -4 | -1 | .

Screening data deposited in PubChem by several laboratories.
